According to ChEMBL document CHEMBL3414559, “Novel C-4 heteroaryl 13-cis-retinamide Mnk/AR degrading agents inhibit cell proliferation and migration and induce apoptosis in human breast and prostate cancer cells and suppress growth of MDA-MB-231 human breast and CWR22Rv1 human prostate tumor xenografts in mice” (J Med Chem, 2015):
The source made the active and inactive calls. No cut-off for these calls is given here.

Assays:
MDA-MB-231 [1] = assay: Inhibition of cell migration of human MDA-MB-231 cells at 5 uM after 24 hrs by wound healing assay; type: functional, cell-based
Procedure, shortened: (§1)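 Cells (5 × 10⁵ per well) grown to confluence, monolayer scratched at time zero, then exposed to 5 μM for 24 h; initial and final wounds photographed at 100×.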

PC-3 = assay: Inhibition of cell migration of human PC3 cells at 5 uM after 24 hrs by wound healing assay; type: functional, cell-based; procedure, shortened: as §1
MDA-MB-231 [2] = assay: Antitumor activity against human MDA-MB-231 cells xenografted in nude mouse assessed as reduction in peIF4E protein expression at 20 mg/kg, ip dosed once daily for 5 days per week for 28 days by SDS-PAGE and Western blotting method
MDA-MB-468 [3] = assay: Induction of apoptosis in human MDA-MB-468 cells assessed as increase in c-PARP formation at 0.63 uM to 20 uM after 24 hrs by SDS-PAGE and Western blotting method; type: functional, cell-based
Procedure, shortened: (§2)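 Breast cancer cells in RPMI 1640 with 10% FBS treated 24 h at indicated concentrations, DMSO vehicle control; equal protein loaded on SDS–PAGE and immunoblotted for Mnk1, Mnk2, peIF4E, eIF4E and cleaved PARP; blots reprobed for GAPDH as loading control.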

MDA-MB-231 [4] = assay: Antitumor activity against human MDA-MB-231 cells xenografted in SCID mouse assessed as tumor growth at 20 mg/kg, ip dosed once daily for 5 days per week for 28 days; type: functional; settings: route intraperitoneal, in the assay text read “athymic nude mouse” for “SCID mouse”
Procedure, shortened: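 Athymic nude female mice with subcutaneous MDA-MB-231 tumors (10 × 10⁶ cells; ~100 mm³ at randomization, n = 6/group) dosed ip once daily, 5 days/week for 28 days, in 40% β-cyclodextrin/ddH₂O; vehicle controls. %T/C computed as median tumor volume treated vs control at day 28 × 100. Body weight monitored.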

MDA-MB-231 [5] = assay: Antitumor activity against human MDA-MB-231 cells xenografted in nude mouse assessed as reduction in Bcl2 protein expression at 20 mg/kg, ip dosed once daily for 5 days per week for 28 days by SDS-PAGE and Western blotting method
LNCaP [6] = assay: Reduction in fAR protein expression in human LNCAP cells at 0.6 uM to 20 uM after 24 hrs by SDS-PAGE and Western blotting method; type: functional, cell-based
Procedure, shortened: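 LNCaP cells were treated for 24 h across 0.6–20 μM, with vehicle (DMSO) controls. Equal protein from lysates was run on SDS–PAGE and immunoblotted for fAR, Mnk1/2, peIF4E, cyclin D1 and cleaved PARP. Blots were reprobed for β-actin as loading control.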

MCF7 [7] = assay: Growth inhibition of human MCF7 cells by MTT assay; type: functional
Procedure, shortened: (§3)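 Cells grown in RPMI 1640 with 10% FBS, plated at 2500 cells/well, treated across a dose range; growth read by MTT. GI50 taken from dose–response curves by nonlinear regression, at least three independent experiments.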

MDA-MB-231 [8] = assay: Antitumor activity against human MDA-MB-231 cells xenografted in nude mouse assessed as reduction in cyclin D1 protein expression at 20 mg/kg, ip dosed once daily for 5 days per week for 28 days by SDS-PAGE and Western blotting method
MCF7 [9] = assay: Induction of apoptosis in human MCF7 cells assessed as increase in c-PARP formation at 0.63 uM to 20 uM after 24 hrs by SDS-PAGE and Western blotting method; type: functional, cell-based; procedure, shortened: as §2
MDA-MB-231 [10] = assay: Effect on total eIF4E protein expression in human MDA-MB-231 cells at 0.63 uM to 20 uM after 24 hrs by SDS-PAGE and Western blotting method; type: functional, cell-based; procedure, shortened: as §2
[11] = Growth inhibition of human SKBR3 cells by MTT assay; type: functional; settings: SK-BR-3; procedure, shortened: as §3
MDA-MB-468 [12] = assay: Reduction in Mnk1 protein expression in human MDA-MB-468 cells at 0.63 uM to 20 uM after 24 hrs by SDS-PAGE and Western blotting method; type: functional, cell-based; procedure, shortened: as §2
LNCaP [13] = assay: Induction of apoptosis in human LNCAP cells assessed as reduction in cyclin D1 levels at 0.6 uM to 20 uM after 24 hrs by SDS-PAGE and Western blotting method; type: functional, cell-based
Procedure, shortened: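 LNCaP cells (RPMI 1640, 10% FBS) exposed 24 h to 0.6–20 μM, DMSO vehicle control; equal protein on SDS–PAGE, immunoblotted for fAR, Mnk1/2, peIF4E, cyclin D1 and cleaved PARP; β-actin reprobe for loading.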

[14] = biological target: T1, Androgen receptor (Homo sapiens) (UniProt P10275); settings: LNCaP, at 10 µM
T1 sequence (whole entry): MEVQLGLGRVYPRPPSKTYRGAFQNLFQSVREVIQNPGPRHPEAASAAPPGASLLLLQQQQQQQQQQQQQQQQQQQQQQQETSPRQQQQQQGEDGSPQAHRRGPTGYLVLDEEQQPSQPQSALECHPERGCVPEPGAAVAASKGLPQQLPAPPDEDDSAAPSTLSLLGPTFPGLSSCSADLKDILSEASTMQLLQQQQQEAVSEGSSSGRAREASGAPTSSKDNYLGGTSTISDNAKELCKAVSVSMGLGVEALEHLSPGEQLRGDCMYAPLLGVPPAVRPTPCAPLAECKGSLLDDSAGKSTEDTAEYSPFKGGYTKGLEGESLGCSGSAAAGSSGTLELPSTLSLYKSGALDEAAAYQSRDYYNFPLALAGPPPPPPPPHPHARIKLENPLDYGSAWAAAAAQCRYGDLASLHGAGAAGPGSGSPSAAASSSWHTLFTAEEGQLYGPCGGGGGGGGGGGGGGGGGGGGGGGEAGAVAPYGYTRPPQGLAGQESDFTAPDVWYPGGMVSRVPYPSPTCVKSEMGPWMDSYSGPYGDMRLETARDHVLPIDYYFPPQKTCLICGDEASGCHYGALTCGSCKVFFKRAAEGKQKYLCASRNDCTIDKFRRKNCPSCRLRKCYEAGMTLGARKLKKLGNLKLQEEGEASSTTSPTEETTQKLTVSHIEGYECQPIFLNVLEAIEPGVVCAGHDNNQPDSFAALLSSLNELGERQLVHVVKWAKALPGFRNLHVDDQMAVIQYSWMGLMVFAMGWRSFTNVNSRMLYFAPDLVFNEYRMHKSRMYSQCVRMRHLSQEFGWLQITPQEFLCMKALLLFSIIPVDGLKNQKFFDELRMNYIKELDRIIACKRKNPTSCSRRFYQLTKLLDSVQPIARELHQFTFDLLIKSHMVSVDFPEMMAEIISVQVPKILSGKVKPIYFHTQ

MDA-MB-231 [15] = assay: Reduction in peIF4E protein expression in human MDA-MB-231 cells at 0.63 uM to 20 uM after 24 hrs by SDS-PAGE and Western blotting method; type: functional, cell-based
Procedure, shortened: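 MCF-7, MDA-MB-231 and MDA-MB-468 cells, kept in RPMI 1640 with 10% FBS, were exposed for 24 h to a range of concentrations, with DMSO vehicle controls. Equal protein from lysates was separated by SDS–PAGE and probed for Mnk1, Mnk2, peIF4E, eIF4E and cPARP. GAPDH reprobing served as loading control.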

| Compound | inhibition (MDA-MB-231 [1]) | inhibition (PC-3) | Activity (MDA-MB-231 [2]) | Activity (MDA-MB-468 [3]) | T/C (MDA-MB-231 [4]) | Activity (MDA-MB-231 [5]) | inhibition (LNCaP [6]) | GI50 (MCF7 [7]) | Activity (MDA-MB-231 [8]) | Activity (MCF7 [9]) | Activity (MDA-MB-231 [10]) | GI50 [11] | inhibition (MDA-MB-468 [12]) | Activity (LNCaP [13]) | inhibition [14] | inhibition (MDA-MB-231 [15]) |
| --- | --- | --- | --- | --- | --- | --- | --- | --- | --- | --- | --- | --- | --- | --- | --- | --- |
| CC1=C(/C=C/C(C)=C/C=C/C(C)=C\C(=O)Nc2cccc(F)c2)C(C)(C)CCC1n1ccnc1 (configuration not stated) | Active | Active | Active | Dose-dependent effect | 14.6% | Active | Dose-dependent effect | 5.49 µM | Active | Dose-dependent effect | inactive | 17 µM | Dose-dependent effect | Active | Active | Dose-dependent effect |
| CC1=C(/C=C/C(C)=C/C=C/C(C)=C\C(=O)NCc2ccc(O)cc2)C(C)(C)CCC1n1ccnc1 (configuration not stated) | Active | Active | Active | Dose-dependent effect | 14.6% | Active | Dose-dependent effect | 0.16 µM | Active | Dose-dependent effect | inactive | 2.45 µM | Dose-dependent effect | Active | Active | Dose-dependent effect |
